Among the data in ChEMBL document CHEMBL1121570, “3-(4-Piperidinylalkyl)indoles, selective inhibitors of neuronal 5-hydroxytryptamine uptake” (J Med Chem, 1980) are IC50, ED50 and AD50 values, retold here.

Structures are written as SMILES. The source made the active and inactive calls. The rule behind the calls is not given here.

Test [1] deals with Sodium-dependent serotonin transporter (Homo sapiens, UniProt P31645). It is filed as functional, organism-based.
Test [2] relates to Mus musculus. The test can be described thus: Potentiation of 5-HTP in mouse after subcutaneous administration. It is filed as functional, organism-based. In a few lines: (§1)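 Mice in groups of eight received L-5-HTP 100 mg/kg ip in 0.9% NaCl. Drug was given sc 30 min after 5-HTP. Tremor was rated at 75 min (0 none, 1 moderate, 2 severe). ED50 is the dose giving a mean score of 1, derived from the group global scores.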

Test [3] relates to Rattus norvegicus. The test can be described thus: Antagonism of tetrabenazine ptosis in rat after oral administration. It is filed as functional, organism-based. The essentials:
(§2)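 Rats dosed orally 0.5 h before tetrabenazine (10 mg/kg, sc). Ptosis scored present or absent 1 h later. ED50 taken as the dose preventing ptosis in 50% of animals.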

For test [4], the target named is Sodium-dependent serotonin transporter (Rattus norvegicus, UniProt P31652). As to the kind of experiment: Inhibition of uptake of 5-HT in rat brain cortex. It is filed as functional, tissue-based.
Sequence of Sodium-dependent serotonin transporter (Rattus norvegicus, UniProt P31652) (P31652 whole entry): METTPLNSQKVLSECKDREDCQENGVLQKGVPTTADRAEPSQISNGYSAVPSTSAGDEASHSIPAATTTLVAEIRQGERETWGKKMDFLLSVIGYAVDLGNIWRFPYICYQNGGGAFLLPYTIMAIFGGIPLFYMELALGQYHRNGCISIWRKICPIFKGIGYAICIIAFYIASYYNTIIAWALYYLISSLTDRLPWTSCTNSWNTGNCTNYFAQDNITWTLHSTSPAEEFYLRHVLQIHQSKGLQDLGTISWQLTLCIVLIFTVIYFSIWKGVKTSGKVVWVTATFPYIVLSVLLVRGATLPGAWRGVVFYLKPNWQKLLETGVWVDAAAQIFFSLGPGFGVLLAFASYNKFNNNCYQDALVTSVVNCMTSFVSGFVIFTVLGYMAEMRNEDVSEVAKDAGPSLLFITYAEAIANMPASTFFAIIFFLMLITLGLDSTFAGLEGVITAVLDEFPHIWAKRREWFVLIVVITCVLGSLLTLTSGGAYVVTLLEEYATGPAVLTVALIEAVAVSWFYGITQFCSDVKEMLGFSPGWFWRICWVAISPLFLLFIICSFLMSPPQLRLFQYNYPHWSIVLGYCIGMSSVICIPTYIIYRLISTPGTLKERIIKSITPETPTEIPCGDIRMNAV
For test [5], the target named is Sodium-dependent dopamine transporter (Rattus norvegicus, UniProt P23977). As to the kind of experiment: Inhibition of uptake of dopamine (DA) rat brain striatum. It is filed as functional, tissue-based. The essentials: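 Brain synaptosomes from immature female rats (19-21 days) were incubated 5 min at 37 °C with labelled amine at 10⁻⁷ M. Four to six drug concentrations were run in duplicate. IC50 is the concentration inhibiting uptake by 50%.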
Sequence of Sodium-dependent dopamine transporter (P23977 whole entry): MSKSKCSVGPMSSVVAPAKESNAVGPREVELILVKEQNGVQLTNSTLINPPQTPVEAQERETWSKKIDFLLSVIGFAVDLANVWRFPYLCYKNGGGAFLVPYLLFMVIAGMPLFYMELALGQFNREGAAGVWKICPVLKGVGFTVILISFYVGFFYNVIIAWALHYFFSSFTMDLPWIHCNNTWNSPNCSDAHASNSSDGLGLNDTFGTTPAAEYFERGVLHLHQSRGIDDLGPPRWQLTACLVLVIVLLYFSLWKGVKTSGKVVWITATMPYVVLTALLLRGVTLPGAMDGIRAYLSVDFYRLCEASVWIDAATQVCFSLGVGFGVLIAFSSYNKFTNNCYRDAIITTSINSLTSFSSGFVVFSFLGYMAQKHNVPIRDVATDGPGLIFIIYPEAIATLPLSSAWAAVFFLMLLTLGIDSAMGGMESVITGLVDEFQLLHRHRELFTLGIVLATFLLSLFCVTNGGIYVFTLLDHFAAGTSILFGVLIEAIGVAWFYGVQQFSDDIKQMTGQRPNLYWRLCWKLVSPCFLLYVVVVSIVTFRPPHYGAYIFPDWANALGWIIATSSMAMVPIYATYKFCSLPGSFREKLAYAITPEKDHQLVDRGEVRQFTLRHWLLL

For test [6], the target named is Norepinephrine transporter (Rattus norvegicus, UniProt Q9WTR4). As to the kind of experiment: Inhibition of uptake of noradrenaline in rat brain hypothalamus. It is filed as functional, tissue-based. In a few lines: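 Brain synaptosomes from immature female rats (19-21 days) were incubated 5 min at 37 °C with labelled amine at 10⁻⁷ M. Four to six drug concentrations were run in duplicate.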
Sequence of Norepinephrine transporter (Q9WTR4 whole entry): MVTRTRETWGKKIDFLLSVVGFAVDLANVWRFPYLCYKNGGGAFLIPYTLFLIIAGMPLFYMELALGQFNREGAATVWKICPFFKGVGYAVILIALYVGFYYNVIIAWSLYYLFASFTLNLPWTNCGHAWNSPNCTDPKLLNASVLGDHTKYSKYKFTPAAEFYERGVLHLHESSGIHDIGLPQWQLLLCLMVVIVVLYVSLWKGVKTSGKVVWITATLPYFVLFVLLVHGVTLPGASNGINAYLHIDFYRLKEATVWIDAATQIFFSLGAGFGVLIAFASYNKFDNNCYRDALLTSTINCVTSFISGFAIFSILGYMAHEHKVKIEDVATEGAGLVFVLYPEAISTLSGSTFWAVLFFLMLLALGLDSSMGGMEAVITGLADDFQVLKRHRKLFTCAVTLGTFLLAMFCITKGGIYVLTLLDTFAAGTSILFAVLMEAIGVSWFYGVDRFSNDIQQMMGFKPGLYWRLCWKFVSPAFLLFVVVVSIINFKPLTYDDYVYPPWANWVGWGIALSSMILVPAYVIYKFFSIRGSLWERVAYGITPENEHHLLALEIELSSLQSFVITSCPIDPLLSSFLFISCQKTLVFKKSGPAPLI

Test [7] has as its system Mus musculus. As to the kind of experiment: Compound was tested for potentiation of 5-HTP in mouse after subcutaneous administration. It is filed as functional. Particulars: sc. The essentials: as §1
The subject of test [8] is Rattus norvegicus. As to the kind of experiment: Antagonism of tetrabenazine ptosis in rat after oral administration. It is filed as functional. The essentials: as §2
Test [9] concerns Mus musculus. The test can be described thus: Compound was tested for potentiation of 5-HTP in mouse after subcutaneous administration; Inactive at the dose 3 mg/kg. Also on record: dose 3 mg/kg. It is filed as functional, organism-based. In a few lines: as §1
The subject of test [10] is Rattus norvegicus. As to the kind of experiment: Antagonism of tetrabenazine ptosis in rat after oral administration; Inactive at the dose 10 mg/kg. On the set-up: dose 10 mg/kg. It is filed as functional, organism-based. In a few lines:
as §2

Test [11] deals with Mus musculus. The test can be described thus: Compound was tested for potentiation of 5-HTP in mouse after subcutaneous administration; Inactive at 25 mg/kg. It is filed as functional, organism-based. Also on record: dose 25 mg/kg. The essentials: as §1

Sequence of Sodium-dependent serotonin transporter (Homo sapiens, UniProt P31645) (P31645 whole entry): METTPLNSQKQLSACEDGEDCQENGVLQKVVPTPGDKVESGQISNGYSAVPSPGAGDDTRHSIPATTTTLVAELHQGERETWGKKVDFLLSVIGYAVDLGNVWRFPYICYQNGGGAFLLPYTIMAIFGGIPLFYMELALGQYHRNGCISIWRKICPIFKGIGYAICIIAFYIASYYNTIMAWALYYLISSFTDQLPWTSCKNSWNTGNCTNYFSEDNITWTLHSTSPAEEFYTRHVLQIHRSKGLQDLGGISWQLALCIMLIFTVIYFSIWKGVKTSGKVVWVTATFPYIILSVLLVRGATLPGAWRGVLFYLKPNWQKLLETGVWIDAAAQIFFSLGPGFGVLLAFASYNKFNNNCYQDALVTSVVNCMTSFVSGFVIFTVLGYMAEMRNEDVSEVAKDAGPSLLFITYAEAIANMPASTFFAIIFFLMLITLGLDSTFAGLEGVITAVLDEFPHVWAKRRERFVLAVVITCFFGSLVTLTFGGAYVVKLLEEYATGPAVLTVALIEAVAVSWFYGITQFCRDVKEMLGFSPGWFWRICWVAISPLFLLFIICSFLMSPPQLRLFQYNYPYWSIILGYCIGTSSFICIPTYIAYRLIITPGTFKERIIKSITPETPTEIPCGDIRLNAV

The term IC50 denotes the point on the concentration scale where inhibition reaches its midpoint. As a reminder, the ED50 is the dose that gives a 50% effect, or the effect in half of the subjects. For the compound `Clc1ccc2[nH]cc(CCC3CCNCC3)c2c1`, the half-inhibitory concentration (IC50) was found to be 220 nM in test [1], 130 nM in test [4], 1.5 µM in test [5] and 650 nM in test [6]. In addition, the ED50 result with Mus musculus [2] was “inactive”. Besides, in the test on Rattus norvegicus [3], the AD50 result is “inactive”.

`c1ccc2c(CC3CCNCC3)c[nH]c2c1`: the half-maximal inhibitory concentration (IC50) turned out to be 550 nM in [1], 50 nM in [4], 20 µM in [5] and 1500 nM in test [6]. For the same compound, the ED50 in the test on Mus musculus [7] came out at 10 mg/kg. In the test on Rattus norvegicus [3], the AD50 result was “inactive”.

Turning to `Cc1[nH]c2ccccc2c1CCC1CCNCC1`, the IC50 in [1] is over 1000 nM; in test [4], 2500 nM; in [5], 23 µM; in test [6], 6500 nM. Moreover, in the test on Mus musculus [2], the ED50 result is “inactive”. In addition, the AD50 in the test with Rattus norvegicus [8] was over 100 mg/kg.

As to `CN1CCC(CCc2cn(C)c3ccccc23)CC1`, the 50% inhibitory concentration (IC50) in test [1] is over 1000 nM; in test [4] it was 1700 nM; in [5], over 100 µM; in test [6], over 10000 nM. Besides, the ED50 result in the test on Mus musculus [2] is “inactive”. The AD50 entry with Rattus norvegicus [3] is “inactive”.

For the compound `Clc1ccc2[nH]cc(CC3CCNCC3)c2c1`, the IC50 was over 1000 nM in test [1], 700 nM in [4], 12 µM in test [5] and 1800 nM in test [6]. In addition, the ED50 entry with Mus musculus [9] was “inactive”. For the same compound, in the test with Rattus norvegicus [10], the AD50 entry is “inactive”.

Regarding `CN(C)CCCN1c2ccccc2CCc2ccc(Cl)cc21` [CLOMIPRAMINE], the 50% effective dose (ED50) in the test on Mus musculus [7] came out at 6.5 mg/kg. In addition, in the test on Rattus norvegicus [8], the AD50 amounted to 45 mg/kg. Besides, in test [5], half-maximal inhibition (IC50) was put at 1 µM.

On to `Oc1ccc2c(CCC3CCNCC3)c[nH]c2c1`, for which the IC50 in test [1] was over 1000 nM; in [4] it was 1500 nM; in test [5] it was 0.15 µM; in [6] it was 600 nM. In the test with Mus musculus [2], the ED50 result was “inactive”. Further, the AD50 result in the test with Rattus norvegicus [3] was “inactive”.

For `Fc1ccc2[nH]cc(CC3CCNCC3)c2c1`, the IC50 is 170 nM in test [1], 7 µM in [5] and 1000 nM in test [6]. The ED50 in the test on Mus musculus [7] worked out at 32 mg/kg. Further, in the test with Rattus norvegicus [8], the AD50 amounted to 100 mg/kg.

As for `Brc1ccc2[nH]cc(CC3CCNCC3)c2c1`, the half-inhibitory concentration (IC50) worked out at 1000 nM in [1], 700 nM in test [4], 8 µM in [5] and 600 nM in [6]. Besides, in the test on Mus musculus [9], the ED50 entry is “inactive”. For the same compound, the AD50 with Rattus norvegicus [8] was 10 mg/kg.

For the compound `CN1CCC(CCc2c[nH]c3ccccc23)CC1`, the concentration for half-maximal inhibition (IC50) was over 1000 nM in test [1], 450 nM in [4], 6.5 µM in [5] and 40000 nM in test [6]. For the same compound, the ED50 result in the test with Mus musculus [2] is “inactive”. Further, the AD50 result in the test with Rattus norvegicus [3] was “inactive”.

As for `Oc1ccc2[nH]cc(CCC3CCNCC3)c2c1`, the half-maximal inhibitory concentration (IC50) in test [1] was found to be 20 nM; in [4], 600 nM; in test [5] it was 2.7 µM; in [6], 1000 nM. The ED50 result in the test with Mus musculus [2] is “inactive”. For the same compound, in the test with Rattus norvegicus [3], the AD50 entry is “inactive”.

For `Cn1cc(CCC2CCNCC2)c2ccccc21`, the concentration for half-maximal inhibition (IC50) in test [1] came to 400 nM; in test [4], 400 nM; in test [5], 30 µM; in test [6], 1300 nM. Also, the ED50 entry with Mus musculus [11] is “inactive”. The AD50 entry with Rattus norvegicus [3] is “inactive”.

As for `c1ccc2c(CCCC3CCNCC3)c[nH]c2c1`, the 50% inhibitory concentration (IC50) in test [1] is 60 nM; in [4], 40 nM; in test [5] it was 3 µM; in test [6], 500 nM. Also, in the test on Mus musculus [7], the median effective dose (ED50) was determined as 8 mg/kg. In addition, in the test with Rattus norvegicus [8], the AD50 came out at 56 mg/kg.

With `c1ccc2c(CCC3CCNCC3)c[nH]c2c1` [INDALPINE], the IC50 in test [1] came to 30 nM; in test [4], 10 nM; in [5], 18 µM; in test [6], 1600 nM. In the test with Mus musculus [7], the ED50 is 4 mg/kg.

`COc1ccc2[nH]cc(CCC3CCNCC3)c2c1`: the concentration for half-maximal inhibition (IC50) is over 1000 nM in test [1], 140 nM in test [4], 20 µM in [5] and 3000 nM in [6]. Besides, the ED50 entry with Mus musculus [2] was “inactive”. Further, the AD50 entry in the test on Rattus norvegicus [3] was “inactive”.

Regarding `c1ccc(-c2[nH]c3ccccc3c2CCC2CCNCC2)cc1`, the concentration for half-maximal inhibition (IC50) was over 1000 nM in test [1], 2200 nM in [4], 3.5 µM in test [5] and 1500 nM in test [6]. Further, the ED50 result with Mus musculus [2] is “inactive”. Further, the AD50 entry in the test on Rattus norvegicus [3] was “inactive”.

Turning to `COc1ccc2[nH]cc(CC3CCNCC3)c2c1`, the half-inhibitory concentration (IC50) in test [1] is over 1000 nM; in test [4], 1000 nM; in test [5], over 100 µM; in test [6], 9000 nM. For the same compound, the ED50 result in the test on Mus musculus [2] is “inactive”. The AD50 entry in the test on Rattus norvegicus [3] was “inactive”.

On to `O=C(O)/C=C/C(=O)O.c1ccc(-n2cc(CCC3CCNCC3)c3ccccc32)cc1`, for which the half-inhibitory concentration (IC50) in [1] was over 1000 nM; in test [4], 1000 nM; in [5], 20 µM; in test [6], 400 nM. For the same compound, the ED50 result in the test on Mus musculus [2] is “inactive”. The compound further gave an AD50 in the test with Rattus norvegicus [8] of over 100 mg/kg.

As to `c1ccc(Cn2cc(CCC3CCNCC3)c3ccccc32)cc1`, the IC50 was over 1000 nM in [1], 1900 nM in test [4], 0.3 µM in test [5] and 5000 nM in [6]. The ED50 entry in the test on Mus musculus [2] was “inactive”. Besides, the AD50 result with Rattus norvegicus [3] was “inactive”.
